In the library only some 2.1% were active in any assay of this set; here they are far more common.
CCR6 antagonist: antagonists of human CCR6 receptor. CHO-K1 CCR6 PathHunter beta-arrestin, luminescence, CCL20-stimulated. inhibition, % at 20 µM. 340,000 tested, 0.49% active. AID 493098;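 active = compounds whose inhibition of the agonist-driven luminescence signal at 20 µM reaches about 50%, limit read from the data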;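 also: cells stimulated with CCL20 at 14 nM final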
Target sequence (P51684 whole entry, looked up): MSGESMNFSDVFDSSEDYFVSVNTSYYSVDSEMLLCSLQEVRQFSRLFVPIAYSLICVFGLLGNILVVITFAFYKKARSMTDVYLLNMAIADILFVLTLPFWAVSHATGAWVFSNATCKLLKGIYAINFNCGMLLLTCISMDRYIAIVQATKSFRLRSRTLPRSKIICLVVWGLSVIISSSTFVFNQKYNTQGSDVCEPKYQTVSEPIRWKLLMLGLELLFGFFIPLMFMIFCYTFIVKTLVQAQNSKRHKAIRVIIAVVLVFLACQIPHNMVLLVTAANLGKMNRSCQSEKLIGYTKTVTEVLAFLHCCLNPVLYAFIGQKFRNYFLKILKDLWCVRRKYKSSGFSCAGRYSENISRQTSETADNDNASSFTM
EBI2 block: blocks human EBI2 receptor beta-arrestin signaling. EBI2 beta-arrestin recruitment, luminescence, 7a,25-OHC stimulated. inhibition, % at 5 µM. 360,000 tested, 0.81% active. AID 651636; in the data active = inhibition above about 38%;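 also: enzyme fragment complementation signal reports receptor beta-arrestin coupling in cells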
m5-HT2A agonist: activates the mouse 5-HT2A serotonin receptor; P35363; activation, % at 7.6 µM; CHO-K1 mHTR2A beta-arrestin complementation, luminescence; percent of 30 µM serotonin response; 360,000 tested, 0.66% active;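 active = activation above a run cutoff, the mean activation of all tested compounds plus 3 SD, cut at about 14% in these data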
APJ antag: antagonists of human APJ apelin receptor | P35414 | CHO-K1 APJ beta-arrestin complementation, luminescence | inhibition, % at 20 µM | 330,000 tested, 0.32% active;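 active = inhibition above about 40% at 20 µM, limit read from the data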;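 also: cells challenged with 10 nM apelin-13 agonist together with compound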
APJ ag: activates the human apelin receptor APJ. CHO-K1 APJ PathHunter beta-arrestin, luminescence; 0% DMSO wells, 100% apelin. activation, % at 20 µM. 330,000 tested, 0.11% active. AID 2520;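 active = activation more than six SD over the plate average, tested at 20 µM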
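Material: engineered CHO-K1 APJ arrestin reporter cells; amount: 1000 CHO-K1 reporter cells seeded per well; incubation: compound stimulation 90 min at 25 °C, detection 60 min; signal: luminescent beta-gal fragment complementation, chemiluminescent substrate; read-out basis: APJ agonist activity; controls: DMSO-only wells as negative, 10 nM Apelin-13 as positive control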
CXCR6 inh: blocks human CXCR6 beta-arrestin recruitment | O00574 | CHO-K1 PathHunter CXCR6 beta-arrestin, luminescence | inhibition, % at 20 µM | 360,000 tested, 0.36% active | AID 602244; in the data active = inhibition above about 34%, passing the limit was not always enough;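 also: antagonist mode with CXCL16 agonist at 10 nM final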
APJ antag confirm: APJ receptor antagonism confirmation. inhibition, % at 20 µM. AID 2766. APJ beta-arrestin recruitment, luminescence, antagonist mode. 950 tested, 66% active. shares compounds with APJ antag; in the data active = inhibition above about 50%
Numbers stand for hits; 0 = inactive; - = no result given.

SMILES	CCR6 antagonist	EBI2 block	m5-HT2A agonist	APJ antag	APJ ag	CXCR6 inh	APJ antag confirm
O=C(c1cc2cc(F)ccc2[nH]1)N1CCc2ccccc2C1	0	0	0	0	0	0	-
COc1cccc(CN2CCCC(C(=O)c3ccc4c(c3)OCO4)C2)c1O (centres undefined)	0	0	0	0	0	0	-
COc1ccc(S(=O)(=O)NCc2ccccn2)cc1NC(=O)c1ccccc1C	0	0	0	0	0	0	-
CN(Cc1ccccc1)C(c1ccnc2ccccc12)c1nnnn1-c1ccc2c(c1)OCCO2 (centres undefined)	-	0	0	-	-	0	-
CC(C)Oc1cccc(C(=O)NC(=S)Nc2cccc(C(F)(F)F)c2)c1	-	0	0	0	0	0	-
O=C1C2C3CCCC3=C3CCCC3C2C(=O)N1c1cccc(Cl)c1 (centres undefined)	0	0	0	44	0	0	0
CCC(=O)N1CCN(c2nnc(-c3ccccc3)c3ccccc23)CC1	0	0	0	0	0	0	-
COC(=O)c1ccc(N/N=C/c2cc([N+](=O)[O-])cc(OC)c2O)cc1	57	0	0	59	0	42	85
COc1ccc(NC(=O)CSc2nnc(-c3ccccn3)n2-c2ccccc2)cc1OC	0	0	0	41	0	0	0
O=C(O)[C@H]1CCCC[C@H]1C(=O)NCCc1ccccc1	0	0	0	0	0	0	-
NS(=O)(=O)c1ccc(NC(=O)COC(=O)CCc2nc3ccccc3c(=O)[nH]2)cc1	0	0	0	45	0	0	0
C=CC[C@H](CC(=O)OC(C)(C)C)C(=O)OC[C@@H]1CCCN1C(=O)[C@@H](CC=C)CC(=O)N[C@H](CO)Cc1ccccc1	0	0	0	0	0	0	-
Oc1cccc(Nc2ccccc2)c1	0	0	0	0	0	0	-
CCN1CCN(C(=O)/C=C/c2ccc(OC)c(OC)c2)CC1	0	0	0	0	0	0	-
CC(Oc1nc2c(c(=O)n(C)c(=O)n2C)n1C)C1CCCCC1 (centres undefined)	0	0	0	-	-	0	-
Nc1c(N2CCN(c3ccccc3)CC2)c2ccccc2oc1=O	60	0	0	46	0	0	57
Cc1nn(CC(=O)NCCCc2ccccc2)c(=O)c2cc3occc3n12	0	0	0	41	0	0	0
O=C(COC(=O)CNS(=O)(=O)c1ccc(Br)cc1Cl)NC1CC1	0	0	0	0	0	0	-
O=C(COC(=O)/C=C/c1ccccc1[N+](=O)[O-])NCc1ccco1	0	0	0	0	0	0	-
C=C1C(=O)O[C@@H]2C[C@@H](C)[C@@H]3C=CC(=O)[C@@]3(C)[C@@H](OC(C)=O)[C@H]12	0	-	-	46	0	-	77
CCOC(=O)c1c(C)nc2sc(C(=O)Nc3ccccc3)c(N)c2c1-c1ccc(OC)cc1	0	0	0	41	0	0	0
CCOC(=O)c1c(NC(N)=O)sc(C)c1C	0	0	0	0	0	0	-
O=C/C(=C\Nc1ccc(S(=O)(=O)CCO)cc1)c1nc2cc(Cl)ccc2o1	0	0	0	105	0	0	0
CCN(CC)S(=O)(=O)c1cccc(NC(=O)COC(=O)/C=C/c2cccs2)c1	0	0	0	0	0	0	-
COc1ccccc1CN1C(=NC(=O)CCC2CCCC2)SC2CS(=O)(=O)CC21 (centres undefined)	0	0	0	47	0	0	0
SMILES	CCR6 antagonist	EBI2 block	m5-HT2A agonist	APJ antag	APJ ag	CXCR6 inh	APJ antag confirm
CC(C)CCC(C(=O)O)C(C)CC(=O)NNC(=O)c1ccco1 (centres undefined)	0	0	0	0	0	0	-
CN(C)CC(=O)c1ccc(-c2ccccc2)cc1	0	0	0	46	0	0	73
COc1ccc(S(=O)(=O)N2CCC(C(=O)NCCC(=O)Nc3cccc(Cl)c3)CC2)cc1	0	0	0	0	0	0	-
COc1ccc(S(=O)(=O)N2CCN(CCOc3ccccc3Cl)CC2)cc1OC	0	0	0	0	0	0	-
NC(=O)c1ccccc1OCC(=O)N1CCC(Cc2ccccc2)CC1	0	0	0	43	0	0	0
Cc1nn(Cc2ccc([N+](=O)[O-])cc2)c(=O)n1-c1cccc(Cl)c1	0	0	0	0	0	0	-
O=S(=O)(O)c1cccc(N=Nc2c(O)ccc3ccccc23)c1	0	0	0	49	0	0	58
CC1(C)C(c2ccccc2)=NC(c2ccc(Br)cc2)N1O (centres undefined)	58	0	0	77	0	0	0
CCOC(=O)c1cc(-c2cc(OC)c(OC)c(OC)c2)nc2c1c(=O)[nH]c(=O)n2Cc1ccccc1	0	0	0	55	0	0	0
COc1ccc(-c2c3c(nc4sc(C(=O)Nc5ccccc5)c(N)c24)CCC3)cc1	0	0	0	71	0	0	0
COc1cc(/C=N/NC(=O)c2ccc(NC(=O)C3CCCCC3)cc2)ccc1O	0	0	0	48	0	0	0
CN(C)CCN(Cc1ccco1)C(=O)c1cc2c(Cl)nc3ccccc3c2s1	0	0	0	41	0	0	69
Cc1ccc(CNC(=O)c2ccc(N3CCC4(CC3)CC(c3ccccc3)=NO4)c(NC(=O)c3ccccc3)c2)cc1	0	0	0	0	0	0	-
CC(C)C(NC(=O)C1CCCCC1)C(=O)NCCc1ccccc1 (centres undefined)	0	0	0	41	0	0	0
Cc1occc1C(=O)NNC(=S)Nc1cccc([N+](=O)[O-])c1	0	0	0	45	0	0	0
CCCN1C(=O)/C(=C/c2ccc(C)s2)SC1=Nc1ccc(OC)cc1	0	0	0	0	0	0	-
Cc1noc(C)c1NC(=O)N(C)C[C@H]1Oc2ccc(NS(=O)(=O)c3c(C)noc3C)cc2C(=O)N([C@H](C)CO)C[C@@H]1C	0	0	0	0	0	0	-
CNC[C@H](CC1CCCCC1)NC[C@H](Cc1ccccc1)NCCC12CC3CC(CC(C3)C1)C2	-	0	0	44	0	0	0
COc1cc(NS(=O)(=O)c2ccc(NC(C)=O)cc2)nc(OC)n1	0	0	0	0	0	0	-
CC(C(=O)OCC(=O)c1cccc([N+](=O)[O-])c1)N1C(=O)C2C3CCC(C3)C2C1=O (centres undefined)	55	0	0	58	0	0	53
O=C(c1ccco1)N(Cc1cccs1)C1CCS(=O)(=O)C1 (centres undefined)	0	0	0	47	0	0	0
N#Cc1c(N)n(CCCN2CCOCC2)c2nc3ccccc3nc12	0	0	0	43	0	0	0

Screening results as filed in PubChem.
